Source: PubChem BioAssay (Johns Hopkins Ion Channel Center)
In the library only some 2.9% were active in any assay of this set; here they are far more common.
Kir21 inh = inhibitors of mouse Kir2.1 inward-rectifier potassium channel; B-score at 10 µM; Inward rectifier potassium channel 2 (Mus musculus), P35561; actives 0.85% (n = 310,000); AID 1672, 2009; HEK293-Kir2.1, FluxOR thallium flux fluorescence; hits give low values;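 active means fluorescence ratio B-score at or below minus 3 SD of library scores, with starting-brightness B-score within 2 SD, cut at about -4.2 in these data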;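 further: channel flux triggered by added potassium and thallium sulfate stimulus; B-score of peak minus minimum fluorescence over baseline after thallium stimulus; more negative B-score means stronger Kir2.1 block with less thallium influx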
Target sequence (P35561 whole entry, looked up): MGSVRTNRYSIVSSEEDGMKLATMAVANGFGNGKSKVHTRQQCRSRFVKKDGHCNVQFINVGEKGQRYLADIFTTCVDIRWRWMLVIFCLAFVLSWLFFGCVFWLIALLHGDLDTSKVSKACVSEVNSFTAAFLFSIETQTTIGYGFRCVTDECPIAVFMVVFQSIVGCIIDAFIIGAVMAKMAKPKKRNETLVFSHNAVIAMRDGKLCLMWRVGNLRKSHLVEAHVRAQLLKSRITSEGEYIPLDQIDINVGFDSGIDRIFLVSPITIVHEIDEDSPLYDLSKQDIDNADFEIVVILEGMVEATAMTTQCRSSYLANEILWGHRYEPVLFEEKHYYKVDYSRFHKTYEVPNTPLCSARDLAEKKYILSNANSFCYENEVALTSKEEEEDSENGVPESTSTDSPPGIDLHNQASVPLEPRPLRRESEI
TRPC4 agonist = activators of mouse TRPC4 channel, primary screen, Fluo4 calcium, HEK293 TRPC4beta/mu-opioid cells. actives 0.49% (n = 310,000). B-score at 10 µM. Short transient receptor potential channel 4 (Mus musculus), Q9QUQ5. Fluo4 calcium fluorescence; hits give high values;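 active means B-score above 5 SD of library B-scores, and initial fluorescence ratio not above library mean plus 5 SD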;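 further: positive B-score marks a calcium rise read as TRPC4 activation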
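Assay system – TRPC4beta and mu-opioid receptor HEK293 stable cells · Measured by – Fluo4 fluorescence, kinetic · Schedule – dye loading 45 min room temperature, 110 s kinetic read · Read-out – B-scored integrated calcium fluorescence ratio · Controls – buffer and maximal DAMGO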
TRPC4 inh = inhibitors of mouse TRPC4 channel, primary screen, Fluo4 calcium, HEK293 TRPC4beta/mu-opioid cells | DAMGO-evoked Fluo4 calcium flux; hits give low values | actives 0.39% (n = 300,000) | AID 2247, 2010 | B-score at 10 µM;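 active means B-score over 3 SD under the library average, no early fluorescence shift, positive overall ratio signal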
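material = TRPC4beta/mu-opioid receptor HEK293 cell line | probe or stimulus = sequential submaximal and maximal DAMGO stimulation | compound dosing = one concentration per compound | measured by = Fluo4 Ca2+ flux fluorescence | evaluation = integrated fluorescence ratio relative to baseline, converted to per-well B score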
TRPC6 inhibitor = mouse TRPC6 channel inhibitors, primary screen, cell-based, HEK293, membrane potential dye. actives 1.1% (n = 310,000). B-score at 10 µM. Short transient receptor potential channel 6 (Mus musculus), Q61143. AID 2553, 2010. ACh-evoked depolarization; hits give low values;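 active means B-score under library mean minus 3 SD, initial fluorescence not abnormally high, positive integrated signal ratio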;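 further: B-score derived from integrated fluorescence ratio over the kinetic read; more negative B-score means stronger inhibition of depolarization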
TRPC6 activator = mouse TRPC6 channel activators, primary screen, cell-based, HEK293, membrane potential dye; Short transient receptor potential channel 6 (Mus musculus), Q61143; actives 0.13% (n = 310,000); B-score at 10 µM; HEK293-TRPC6 membrane potential dye fluorescence; hits give high values; AID 2550, 2010;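 active means B-score of the integrated fluorescence ratio above library mean plus 3 SD, and starting fluorescence ratio within library mean plus 5 SD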;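 further: higher score means more depolarization so channel activation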
TRPC4 potent = positive allosteric modulators of TRPC4, primary screen, cell-based, mouse TRPC4beta, HEK293 mu-opioid, Fluo-4 calcium; Short transient receptor potential channel 4 (Mus musculus), Q9QUQ5; DAMGO EC20, Fluo-4 Ca2+ flux; hits give high values; B-score at 10 µM; actives 0.42% (n = 310,000); AID 2227, 2009;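 active means B-score of calcium response area above 5 SD of library B-scores, with initial fluorescence ratio within 5 SD of library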;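 further: B-score of integrated fluorescence ratio over time as area under calcium response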
TRPC4 spec 2 = second check of whether TRPC6 inhibitors also affect mouse TRPC4; actives 42% (n = 920); inhibition, % at 10 µM; HEK293 TRPC4/MOR, membrane potential dye fluorescence; channel activated by saturating DAMGO dose; shares compounds with TRPC6 inhibitor;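 active means compounds whose fluorescence signal differed from control wells by over 3 SD, either direction, in both duplicate plates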
TRPC4 spec = mouse TRPC4 modulation by TRPC6 hits, confirmation, selectivity assay for TRPC6 inhibitor project, cell-based, HEK293 TRPC4/mu-opioid, membrane potential dye | actives 61% (n = 920) | activity change, negative = inhibition, % at 10 µM | membrane potential fluorescence | shares compounds with TRPC6 inhibitor | AID 2777, 2010;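 active means rise or fall in signal beyond 3 SD of buffer-only wells in both replicate plates, either sign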;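 further: integrated kinetic ratio of fluorescence range over baseline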
HEK293 MPD ctr 2-1 = nonspecific membrane potential effects, parental HEK293, confirmation, counter-screen for TRPC6 inhibitor project, cell-based, second counter screen. AID 2779, 2010. shares compounds with TRPC6 inhibitor. parental HEK293 membrane potential dye fluorescence; maximal acetylcholine challenge after compound addition. actives 31% (n = 920). signal change vs control, % at 10 µM;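 active means membrane potential signal moving either way by over 3 SD of the maximum-effect control, in both duplicate plates, meaning non-specific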
HEK293 MPD ctr-1 = membrane potential modulation in parental HEK293, confirmation, counter-screen for TRPC6 inhibitor project, cell-based; shares compounds with TRPC6 inhibitor; membrane potential signal change, % at 10 µM; AID 2780, 2010; actives 60% (n = 920); parental HEK293 membrane potential dye fluorescence;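 active means membrane potential signal shifting up or down by more than 3 SD of buffer-only wells, on both duplicate plates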
HEK293 MPD ctr-2 = parental HEK293 membrane potential modulation, confirmation, counter-screen for TRPC6 modulator project, cell-based. shares compounds with TRPC6 inhibitor. membrane potential dye fluorescence. membrane potential signal change, % at 10 µM. AID 488924, 2010. actives 51% (n = 2,400);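 active means membrane potential signal moves up or down beyond 5 SD from buffer-only wells, on both duplicate plates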
HEK293 MPD ctr 2-2 = second counter-screen for TRPC6 modulators: effect in parental HEK293 cells; shares compounds with TRPC6 inhibitor; membrane potential dye fluorescence; after compound, maximal acetylcholine stimulation; inhibition, % at 10 µM; actives 14% (n = 2,400);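 active means membrane potential signal drops by more than 5 SD from the mean control signal, in both duplicate plates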;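 further: plate controls were acetylcholine ECmax control wells for no effect and buffer only wells for full effect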
TRPC4 ctr mod = TRPC4 modulation by TRPC6 hit compounds, confirmation, selectivity assay for TRPC6 modulator project, cell-based, HEK293 TRPC4/mu-opioid, membrane potential dye, mouse. shares compounds with TRPC6 inhibitor. actives 69% (n = 2,400). membrane potential fluorescence. percent change from control (negative = decrease, positive = increase), % at 10 µM;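 active means membrane potential signal moved up or down beyond 5 SD of buffer control wells, in both duplicate plates, actives on both sides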;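 further: plate controls were assay buffer wells for no effect and DAMGO maximal-effect wells for full effect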
TRPC4 ctr inh 2 = second selectivity test of TRPC6 modulators against mouse TRPC4; shares compounds with TRPC6 inhibitor; HEK293 TRPC4/mu-opioid, membrane potential dye fluorescence; stimulated with maximal-effect DAMGO; inhibition, % at 10 µM; actives 55% (n = 2,400);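 active means drop in membrane potential signal beyond 5 SD of the control wells in both duplicate plates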;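 further: TRPC4 counter screen for TRPC6 hits run under conditions tuned for TRPC6 not TRPC4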
TRPC6 inh conf = mouse TRPC6 channel inhibitors, confirmation, HEK293 cells, membrane potential dye, duplicate. AID 488960, 2010. shares compounds with TRPC6 inhibitor. actives 43% (n = 3,300). inhibition, % at 10 µM. ACh-evoked depolarization;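 active means fluorescence ratio falls more than 5 SD below the full-stimulation control mean, in both duplicate runs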;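 further: integrated fluorescence ratio of peak minus minimum over baseline after agonist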
TRPC6 act conf = mouse TRPC6 channel activators, confirmation, HEK293 cells, membrane potential dye, duplicate | shares compounds with TRPC6 inhibitor | HEK293-TRPC6 membrane potential dye fluorescence, FDSS | activation, % at 10 µM | actives 11% (n = 2,800) | AID 488961, 2010;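 active means ratio signal rise beyond 5 SD above unstimulated control wells' mean, seen in both duplicate runs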;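 further: plate controls were buffer EC0 wells for no effect and acetylcholine ECmax response for full effect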
* = called active by the depositor; i = inactive; / = no result given.

SMILES	Kir21 inh	TRPC4 agonist	TRPC4 inh	TRPC6 inhibitor	TRPC6 activator	TRPC4 potent	HEK293 MPD ctr-2	HEK293 MPD ctr 2-2	TRPC4 ctr mod	TRPC4 ctr inh 2	TRPC6 inh conf	TRPC6 act conf	others
CCNc1nc(NCC)n2c(SCC(=O)Nc3ccc(C)c(C)c3)nnc2n1	2.65	i	i	i	i	i	/	/	/	/	/	/
COc1ccc(Nc2nc(NCC3CCCO3)c3ccccc3n2)c(OC)c1 (stereo unspecified)	-9.9*	i	-6*	-9.85*	i	i	/	/	/	/	75.5%*	i	TRPC4 spec 2=47.5%*;TRPC4 spec=-15.6%*;HEK293 MPD ctr 2-1=i;HEK293 MPD ctr-1=-223.0%*
COC(=O)c1ccccc1-c1cn(C)c2ccccc2c1=O	-0.61	i	i	i	i	i	/	/	/	/	/	/
N#Cc1ccc(C(=O)Nc2nnc(-c3cccs3)o2)cc1	0.93	i	i	i	i	i	/	/	/	/	/	/
COc1ccc(C(=O)NCC(c2ccc3c(c2)OCO3)N2CCN(c3ccc(OC)cc3)CC2)cc1 (stereo unspecified)	0.59	i	i	i	i	i	/	/	/	/	/	/
CC(C)OC(=O)c1cccnc1SCc1cc(=O)n2ccccc2n1	0.68	i	i	-6.05*	i	i	i	i	i	i	i	/
CC(C)c1ccc2c(c1)C1(NN=C(c3ccccc3)S1)C(=O)N2 (stereo unspecified)	0.95	i	i	-5.69*	i	11*	-150.0%*	i	-33.0%*	75.0%*	45.5%*	i
COc1ccc(CCNC(=O)[C@H](CC(C)C)NC(=O)N2CCn3c2nc2ccccc23)cc1OC	-0.17	i	i	i	i	i	/	/	/	/	/	/
O=C(/C=C/NNC(=O)c1ccccc1)c1ccccc1	2.28	i	i	-6.16*	i	i	i	i	i	i	i	i
COc1ccc(C)cc1NCC(=O)Nc1ccc(C(C)(C)C)cc1	0.96	i	i	i	i	i	/	/	/	/	/	/
COc1ccc(-c2csc3nc(C)nc(N4CCC(C)CC4)c23)cc1OC	1.59	i	i	-6.61*	i	23*	/	/	/	/	58.6%*	/	TRPC4 spec 2=i;TRPC4 spec=3.6%*;HEK293 MPD ctr 2-1=i;HEK293 MPD ctr-1=2.4%*
COc1ccc(-c2c[n+]3c(n2-c2ccccc2)SCC3)cc1	-0.5	i	i	-8.24*	i	i	/	/	/	/	62.9%*	i	TRPC4 spec 2=i;TRPC4 spec=-11.6%*;HEK293 MPD ctr 2-1=-12.0%*;HEK293 MPD ctr-1=-172.5%*
COc1ccc(Cn2c(N)c(C#N)c3nc4ccccc4nc32)cc1OC	0.06	i	i	i	i	i	/	/	/	/	/	/
O=[N+]([O-])c1ccc(S(=O)(=O)N2CCN(C3CCN(Cc4ccccc4)CC3)CC2)cc1	-1.35	i	i	-5.87*	i	i	i	i	i	37.5%*	i	i
CC(=O)Nc1cccc(C(=O)/C=C/c2ccc(C)cc2)c1	-0.97	i	i	i	i	i	/	/	/	/	/	/
C=CCn1c(=N)n(CC(=O)c2ccc(Cl)cc2)c2ccccc21	-1.03	i	i	-5.87*	i	i	i	i	35.5%*	93.0%*	57.5%*	/
O=S(=O)(c1cccc2cccnc12)N1CCOCC1	0.53	i	i	i	i	i	/	/	/	/	/	/
Cc1ccc(CNC(=O)c2cc3c(=O)n4ccccc4nc3n(Cc3ccco3)c2=N)cc1	-0.83	i	i	i	i	i	/	/	/	/	/	/
COc1ccc(NS(=O)(=O)c2cccc(C(=O)N(C)Cc3ccc(SC)cc3)c2)cc1	0.26	i	i	i	i	i	/	/	/	/	/	/
O=C(CCCN1CCC(c2ccccc2)C1)c1ccc2c(c1)OCCO2 (stereo unspecified)	-1.53	i	i	-6.5*	i	i	111.5%*	i	i	77.0%*	67.5%*	/
CCN(CC)c1ccc(NC(=O)C2CCCC2)cc1	0.5	i	i	-5.77*	i	i	i	i	i	i	i	i
Cc1ccccc1NC(=O)CN1CCOCC1	-1.89	i	i	i	13.5*	i	i	i	i	i	i	i
